Test system: Fibroblast
Assay: Multiplex assay against human fibroblast
Format: toxicity, cell-based
Procedure, shortened: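 Hoechst33342, BioTracker Green Microtubule Cytoskeleton Dye, MitoTracker Red and Annexin V Alexa Fluor 680 were added to live cells at seeding, and imaging on a CQ1 microscope at 37°C and 5% CO2 followed compound addition. Gating by CellPathfinder machine learning separated cells into Hoechst high-intensity objects or normal cells, then normal cells into healthy, pyknosed or fragmented nuclei, then pyknosed cells into mitotic or apoptotic. Per cents of healthy-nucleus cells are reported for the tubulin, mitochondrial-mass and membrane-permeability phenotypes.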

[1] = 12 h, 1 µM, compound concentration 1 uM, replicate 1
[2] = 12 h, 1 µM, compound concentration 1 uM, replicate 2
[3] = 12 h, 10 µM, compound concentration 10 uM, replicate 1
[4] = 12 h, 10 µM, compound concentration 10 uM, replicate 2
[5] = 24 h, 1 µM, compound concentration 1 uM, replicate 1
[6] = 24 h, 1 µM, compound concentration 1 uM, replicate 2
[7] = 24 h, 10 µM, compound concentration 10 uM, replicate 1
[8] = 24 h, 10 µM, compound concentration 10 uM, replicate 2
[9] = 48 h, 1 µM, compound concentration 1 uM, replicate 1
[10] = 48 h, 1 µM, compound concentration 1 uM, replicate 2
[11] = 48 h, 10 µM, compound concentration 10 uM, replicate 1
[12] = 48 h, 10 µM, compound concentration 10 uM, replicate 2

Structure (SMILES): Cc1cccc(NC(=O)CN2CCC(c3ccccn3)CC2)c1.Cl.Cl
- Population Apoptotic (%) [1]: 47%
- Population Fragmented Nuclei (%) [1]: 16%
- Population Healthy Nuclei (%) [1]: 70%
- Population Hoechst High Intensity Objects (%) [1]: 4%
- Population Membrane Permeable-Phenotype (%) [1]: 0%
- Population Mitochondria Different-Phenotype (%) [1]: 6%
- Population Mitotic Cells (%) [1]: 52%
- Population Normal (%) [1]: 95%
- Population Pyknosed Nuclei (%) [1]: 12%
- Population Tubulin-Different-Phenotype (%) [1]: 34%
- Total Cell Count [1]: 140
- Population Apoptotic (%) [2]: 33%
- Population Fragmented Nuclei (%) [2]: 25%
- Population Healthy Nuclei (%) [2]: 55%
- Population Hoechst High Intensity Objects (%) [2]: 6%
- Population Membrane Permeable-Phenotype (%) [2]: 2%
- Population Mitochondria Different-Phenotype (%) [2]: 5%
- Population Mitotic Cells (%) [2]: 66%
- Population Normal (%) [2]: 93%
- Population Pyknosed Nuclei (%) [2]: 19%
- Population Tubulin-Different-Phenotype (%) [2]: 35%
- Total Cell Count [2]: 232
- Population Apoptotic (%) [3]: 59%
- Population Fragmented Nuclei (%) [3]: 8%
- Population Healthy Nuclei (%) [3]: 78%
- Population Hoechst High Intensity Objects (%) [3]: 10%
- Population Membrane Permeable-Phenotype (%) [3]: 1%
- Population Mitochondria Different-Phenotype (%) [3]: 7%
- Population Mitotic Cells (%) [3]: 40%
- Population Normal (%) [3]: 89%
- Population Pyknosed Nuclei (%) [3]: 13%
- Population Tubulin-Different-Phenotype (%) [3]: 36%
- Total Cell Count [3]: 229
- Population Apoptotic (%) [4]: 34%
- Population Fragmented Nuclei (%) [4]: 45%
- Population Healthy Nuclei (%) [4]: 30%
- Population Hoechst High Intensity Objects (%) [4]: 2%
- Population Membrane Permeable-Phenotype (%) [4]: 6%
- Population Mitochondria Different-Phenotype (%) [4]: 10%
- Population Mitotic Cells (%) [4]: 65%
- Population Normal (%) [4]: 98%
- Population Pyknosed Nuclei (%) [4]: 23%
- Population Tubulin-Different-Phenotype (%) [4]: 56%
- Total Cell Count [4]: 100
- Population Apoptotic (%) [5]: 50%
- Population Fragmented Nuclei (%) [5]: 18%
- Population Healthy Nuclei (%) [5]: 70%
- Population Hoechst High Intensity Objects (%) [5]: 2%
- Population Membrane Permeable-Phenotype (%) [5]: 0%
- Population Mitochondria Different-Phenotype (%) [5]: 8%
- Population Mitotic Cells (%) [5]: 50%
- Population Normal (%) [5]: 97%
- Population Pyknosed Nuclei (%) [5]: 10%
- Population Tubulin-Different-Phenotype (%) [5]: 25%
- Total Cell Count [5]: 134
- Population Apoptotic (%) [6]: 40%
- Population Fragmented Nuclei (%) [6]: 26%
- Population Healthy Nuclei (%) [6]: 53%
- Population Hoechst High Intensity Objects (%) [6]: 4%
- Population Membrane Permeable-Phenotype (%) [6]: 4%
- Population Mitochondria Different-Phenotype (%) [6]: 6%
- Population Mitotic Cells (%) [6]: 59%
- Population Normal (%) [6]: 95%
- Population Pyknosed Nuclei (%) [6]: 19%
- Population Tubulin-Different-Phenotype (%) [6]: 30%
- Total Cell Count [6]: 239
- Population Apoptotic (%) [7]: 64%
- Population Fragmented Nuclei (%) [7]: 11%
- Population Healthy Nuclei (%) [7]: 81%
- Population Hoechst High Intensity Objects (%) [7]: 7%
- Population Membrane Permeable-Phenotype (%) [7]: 0%
- Population Mitochondria Different-Phenotype (%) [7]: 11%
- Population Mitotic Cells (%) [7]: 35%
- Population Normal (%) [7]: 92%
- Population Pyknosed Nuclei (%) [7]: 6%
- Population Tubulin-Different-Phenotype (%) [7]: 38%
- Total Cell Count [7]: 217
- Population Apoptotic (%) [8]: 42%
- Population Fragmented Nuclei (%) [8]: 45%
- Population Healthy Nuclei (%) [8]: 34%
- Population Hoechst High Intensity Objects (%) [8]: 0%
- Population Membrane Permeable-Phenotype (%) [8]: 11%
- Population Mitotic Cells (%) [8]: 57%
- Population Normal (%) [8]: 100%
- Population Pyknosed Nuclei (%) [8]: 20%
- Population Tubulin-Different-Phenotype (%) [8]: 50%
- Total Cell Count [8]: 105
- Population Apoptotic (%) [9]: 80%
- Population Fragmented Nuclei (%) [9]: 25%
- Population Healthy Nuclei (%) [9]: 63%
- Population Hoechst High Intensity Objects (%) [9]: 3%
- Population Membrane Permeable-Phenotype (%) [9]: 1%
- Population Mitochondria Different-Phenotype (%) [9]: 3%
- Population Mitotic Cells (%) [9]: 20%
- Population Normal (%) [9]: 96%
- Population Pyknosed Nuclei (%) [9]: 11%
- Population Tubulin-Different-Phenotype (%) [9]: 28%
- Total Cell Count [9]: 138
- Population Apoptotic (%) [10]: 60%
- Population Fragmented Nuclei (%) [10]: 31%
- Population Healthy Nuclei (%) [10]: 55%
- Population Membrane Permeable-Phenotype (%) [10]: 4%
- Population Mitotic Cells (%) [10]: 39%
- Population Pyknosed Nuclei (%) [10]: 12%
- Population Tubulin-Different-Phenotype (%) [10]: 35%
- Total Cell Count [10]: 229
- Population Apoptotic (%) [11]: 76%
- Population Fragmented Nuclei (%) [11]: 17%
- Population Healthy Nuclei (%) [11]: 75%
- Population Hoechst High Intensity Objects (%) [11]: 7%
- Population Membrane Permeable-Phenotype (%) [11]: 2%
- Population Mitochondria Different-Phenotype (%) [11]: 5%
- Population Mitotic Cells (%) [11]: 23%
- Population Normal (%) [11]: 92%
- Population Pyknosed Nuclei (%) [11]: 7%
- Population Tubulin-Different-Phenotype (%) [11]: 44%
- Total Cell Count [11]: 238
- Population Apoptotic (%) [12]: 28%
- Population Fragmented Nuclei (%) [12]: 54%
- Population Healthy Nuclei (%) [12]: 39%
- Population Hoechst High Intensity Objects (%) [12]: 1%
- Population Mitochondria Different-Phenotype (%) [12]: 16%
- Population Mitotic Cells (%) [12]: 71%
- Population Normal (%) [12]: 98%
- Population Pyknosed Nuclei (%) [12]: 6%
- Population Tubulin-Different-Phenotype (%) [12]: 61%
- Total Cell Count [12]: 109

From ChEMBL document CHEMBL5058577, “EUbOPEN Chemogenomics Library 2 (Multiplex)” (2022)
